KCNQ1 pot: human KCNQ1 channel potentiation or activation; P51787; CHO-K1 KCNQ1, thallium flux FluxOR fluorescence; hits give high values; B-score at 10 µM; actives 0.35% (n = 310,000); AID 2648;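 active = fluorescence ratio B-score, a plate-corrected score, at least three library SD, with initial intensity B-score within 5 SD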
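System: Stable KCNQ1 CHO-K1 line | Incubation: 90 min dye loading and 20 min compound exposure, both at room temperature | Measure: Ratio B score | Medium: Assay buffer for compound exposure, DMSO matched across wells | Compound dosing: Single-concentration screen | Probe or stimulus: K+/Tl+ depolarizing stimulus | Measured by: Kinetic FluxOR fluorescence, 10 s baseline plus 110 s post-stimulus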
KCNK9 inh: blocks the human KCNK9 two-pore domain potassium channel; Q9NPC2; HEK293 KCNK9, FluxOR thallium flux fluorescence; hits give low values; B-score at 10 µM; actives 1.2% (n = 310,000); AID 488922;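 active = ratio B-score over 3 SD below the library mean, with starting fluorescence within 5 SD of its mean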;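 note: negative B-score means less thallium flux so channel inhibition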
KCNK3 inh: human KCNK3 channel inhibition, primary screen. O14649. CHO-KCNK3 thallium flux, FluxOR fluorescence; hits give low values. B-score at 10 µM. actives 0.84% (n = 340,000). AID 602410;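 active = B-score under library mean minus 4 SD, starting fluorescence ratio at most library mean plus 5 SD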;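 note: more negative B-score means stronger inhibition of thallium flux through KCNK3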
Cl transport mod: modulators of human KCC2 chloride dependent transport; KCC2 cells, thallium flux FluoZin-2 fluorescence; actives 2.2% (n = 190,000); B-score of Tl+ flux slope (higher = more flux/activation; lower = inhibition) at 10 µM; Q9H2X9;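 active = thallium flux slope and its plate-corrected score both differing from the plate sample mean at a set confidence after two filtering rounds, in either direction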;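 note: slope of fluorescence scaled to starting intensity during 10 to 20 s after thallium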
KCNQ1 block: human KCNQ1 channel inhibition. P51787. CHO-K1 KCNQ1, FluxOR thallium flux fluorescence; hits give high values. B-score at 10 µM. actives 1.3% (n = 310,000). AID 2642;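 active = compounds whose thallium flux B-score, printed positive for inhibition, exceeds three library SD while starting fluorescence stays within three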;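 note: channel opened by potassium depolarization with thallium stimulus after 20 min compound exposure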
hERG rescue: hERG (human) protection from proarrhythmic block. Q12809. CHO-hERG, FluxOR thallium flux, dofetilide IC70 present. AID 1511. activation (rescue from dofetilide block), less the hit threshold, % at 10 µM. actives 0.51% (n = 310,000);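 active = activation above the mean of controls blocked by dofetilide plus 5 SD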;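 note: thallium influx through hERG after potassium depolarization seen as dye fluorescence rise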
KCNK9 inh conf: confirmation of human KCNK9 potassium channel inhibitors | shares compounds with KCNK9 inh | HEK293 KCNK9 cells, FluxOR thallium flux fluorescence | actives 43% (n = 4,900) | inhibition, % at 10 µM;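 active = thallium signal inhibited by more than 5 SD of the compound-free buffer control wells, on both duplicate plates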;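 note: 0% = assay buffer control wells without compound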
Kir21 sel: mouse Kir2.1 off-target activity of KCNK9 modulators; shares compounds with KCNK9 inh; Kir2.1 cells, FluxOR thallium flux fluorescence; inhibition, % at 10 µM; actives 4% (n = 4,900); AID 492993;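 active = thallium signal drop more than 5 SD beyond the mean of the no-compound control wells, seen in both duplicate plates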;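 note: signal is fluorescence rise after thallium addition divided by baseline fluorescence; plate controls were assay buffer only for no effect and full block by chlorpromazine control for full effect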
Target sequence (P35561 whole entry, looked up): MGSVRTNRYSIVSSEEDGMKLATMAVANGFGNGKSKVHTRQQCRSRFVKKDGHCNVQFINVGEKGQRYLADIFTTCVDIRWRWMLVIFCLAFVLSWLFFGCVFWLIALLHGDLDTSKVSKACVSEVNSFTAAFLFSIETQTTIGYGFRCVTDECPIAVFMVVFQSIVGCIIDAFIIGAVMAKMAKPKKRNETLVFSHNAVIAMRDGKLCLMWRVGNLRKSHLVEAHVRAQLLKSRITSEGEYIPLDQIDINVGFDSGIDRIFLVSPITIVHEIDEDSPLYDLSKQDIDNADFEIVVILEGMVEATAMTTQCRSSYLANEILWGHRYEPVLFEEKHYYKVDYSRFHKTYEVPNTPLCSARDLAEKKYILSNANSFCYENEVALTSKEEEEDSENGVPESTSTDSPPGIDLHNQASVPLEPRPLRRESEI
KCNK9 uninduced: second check of KCNK9 modulator effects in non-induced HEK293 cells. FluxOR thallium flux. actives 40% (n = 4,900). inhibition, % at 10 µM. shares compounds with KCNK9 inh. AID 492997;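 active = thallium signal drop beyond 5 SD of the untreated control mean, on both duplicate plates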;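 note: plate controls were buffer only IC0 wells for no effect and SID17386958 at its maximal inhibitory level for full effect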
* = called active by the depositor. Compounds with a hit are over-represented: about 4.1% of the library has one in this group of screens.

COc1ccccc1-c1coc2c(CN(C)C)c(O)ccc2c1=O was read as KCNQ1 pot inactive, KCNK9 inh inactive, KCNK3 inh inactive, KCNQ1 block inactive and hERG rescue -8.
For CCOC(=O)c1c(NC(=O)CCc2ccc(CC)o2)sc(C)c1C the results were KCNQ1 pot inactive, KCNK9 inh inactive, KCNK3 inh inactive, Cl transport mod 0.42, KCNQ1 block inactive, hERG rescue -19, KCNK9 inh conf inactive, Kir21 sel inactive and KCNK9 uninduced 24%*.
CCOC(=O)c1sc(-c2ccccc2)cc1NC(=O)Nc1ccccc1 was read as KCNQ1 pot inactive, KCNK9 inh inactive, KCNK3 inh inactive, Cl transport mod 0.89, KCNQ1 block inactive, hERG rescue -11, KCNK9 inh conf inactive, Kir21 sel inactive and KCNK9 uninduced inactive.
Screening Cc1ccc(OCC(=O)c2ccc3c(c2)CCCC3)cc1C returned KCNQ1 pot inactive, KCNK9 inh inactive, KCNK3 inh inactive, Cl transport mod -1.1, KCNQ1 block inactive, hERG rescue -3, KCNK9 inh conf inactive, Kir21 sel inactive and KCNK9 uninduced inactive.
Screening COc1cc(-c2csc(NC3CCCCC3)n2)cc(OC)c1OC returned KCNQ1 pot inactive, KCNK9 inh inactive, KCNK3 inh inactive, KCNQ1 block inactive, hERG rescue -12, KCNK9 inh conf inactive, Kir21 sel inactive and KCNK9 uninduced inactive.
For CCn1cc(SCC(=O)N2CCc3ccccc32)c2ccccc21 the results were KCNQ1 pot inactive, KCNK9 inh inactive, KCNK3 inh inactive, Cl transport mod -0.68, KCNQ1 block inactive, hERG rescue -7, KCNK9 inh conf inactive, Kir21 sel 40%* and KCNK9 uninduced inactive.
`CN(C)CCCn1c(=S)[nH]c2sc3c(c2c1=O)CCCC3` gave KCNQ1 pot inactive, KCNK9 inh inactive, KCNK3 inh inactive, KCNQ1 block inactive and hERG rescue -12.
Screening CN(CCc1ccccc1)C(=O)c1cc(COc2ccc(F)cc2Cl)on1 returned KCNQ1 pot inactive, KCNK9 inh inactive, KCNK3 inh inactive, KCNQ1 block inactive, hERG rescue -8, KCNK9 inh conf inactive, Kir21 sel inactive and KCNK9 uninduced inactive.
COC(=O)c1cnn(-c2ccccc2)c1C(OC)OC was read as KCNQ1 pot inactive, KCNK9 inh inactive, KCNK3 inh inactive, Cl transport mod 0.32, KCNQ1 block inactive and hERG rescue -4.
COc1ccccc1/C=C/C=N/N1CCN(Cc2ccccc2)CC1 was read as KCNQ1 pot inactive, KCNK9 inh inactive, KCNK3 inh inactive, Cl transport mod -0.81, KCNQ1 block inactive, hERG rescue -8, KCNK9 inh conf inactive, Kir21 sel inactive and KCNK9 uninduced inactive.
COc1ccc(-c2csc(NC(=O)c3ccco3)n2)cc1 was read as KCNQ1 pot inactive, KCNK9 inh -8.7*, KCNK3 inh inactive, Cl transport mod -0.47, KCNQ1 block inactive, hERG rescue -4, KCNK9 inh conf inactive, Kir21 sel inactive and KCNK9 uninduced inactive.
For Cc1cccc(C2(c3cccc(C)c3)OC(=O)c3ccccc32)c1 the results were KCNQ1 pot inactive, KCNK9 inh -19*, KCNK3 inh inactive, Cl transport mod 0.7, KCNQ1 block inactive, hERG rescue -13, KCNK9 inh conf 78%*, Kir21 sel inactive and KCNK9 uninduced 43%*.
`Nc1nnc(SCC(=O)Nc2cccc(Cl)c2)s1` gave KCNK3 inh inactive.
Screening CC(C)CCNC(=O)c1c(CSc2ccccc2)noc1C(=O)NCc1ccccc1 returned KCNQ1 pot inactive, KCNK9 inh inactive, KCNK3 inh inactive, Cl transport mod 0.48, KCNQ1 block inactive, hERG rescue -9, KCNK9 inh conf inactive, Kir21 sel inactive and KCNK9 uninduced inactive.
`CCOc1cc(N2CCOCC2)c(OCC)cc1NC(=O)Cn1cnnn1` gave KCNK3 inh inactive.
For COc1ccc(Br)cc1/C(C)=N/NC1=NCCN1 the results were KCNQ1 pot inactive, KCNK9 inh inactive, KCNK3 inh inactive, Cl transport mod -1.2, KCNQ1 block inactive and hERG rescue -3.
CCOc1cccc(CN2CCN(c3cccc(C(F)(F)F)c3)CC2)c1O was read as KCNQ1 pot inactive, KCNK9 inh inactive, KCNK3 inh inactive, Cl transport mod 1.4, KCNQ1 block inactive, hERG rescue -18, KCNK9 inh conf inactive, Kir21 sel inactive and KCNK9 uninduced inactive.
Cc1cc(C)cc(Oc2ncnc3c2ncn3Cc2c(Cl)cccc2Cl)c1 was read as KCNQ1 pot inactive, KCNK9 inh inactive, KCNK3 inh inactive, KCNQ1 block inactive, hERG rescue 1, KCNK9 inh conf inactive, Kir21 sel inactive and KCNK9 uninduced inactive.
`Cc1ccc(C)c(NS(=O)(=O)c2cc(C(=O)Nc3ccccc3-c3ccccc3)ccc2Cl)c1` gave KCNQ1 pot inactive, KCNK9 inh -13*, KCNK3 inh inactive, Cl transport mod -0.76, KCNQ1 block inactive, hERG rescue -2, KCNK9 inh conf 39%*, Kir21 sel inactive and KCNK9 uninduced 32%*.
Screening C=CCn1c(=NC(=O)CN2C(=O)CCC2=O)sc2cccc(OC)c21 returned KCNQ1 pot inactive, KCNK9 inh inactive, KCNK3 inh inactive, KCNQ1 block inactive and hERG rescue -7.
CCn1ncc(/C=N\NC(=O)c2ccc3c(c2)c(C)c(C)n3Cc2ccccc2)c1C was read as KCNQ1 pot inactive, KCNK9 inh -18*, KCNK3 inh inactive, Cl transport mod -0.22, KCNQ1 block inactive, hERG rescue 0, KCNK9 inh conf 60%*, Kir21 sel inactive and KCNK9 uninduced 30%*.
CCOc1ccc(-c2cc3nc(C4CCN(C(=O)OC(C)(C)C)CC4)c(C(=O)O)cn3n2)cc1 was read as KCNQ1 pot inactive, KCNK9 inh inactive, KCNK3 inh inactive, Cl transport mod -0.37, KCNQ1 block inactive, hERG rescue -19, KCNK9 inh conf inactive, Kir21 sel inactive and KCNK9 uninduced 34%*.
